# Laboratory results as given in ChEMBL document CHEMBL5036358, “The Flavonoid Baicalein Negatively Regulates Progesterone Target Genes in the Uterus in Vivo” (J Nat Prod, 2022).
# Active and inactive are the calls of the source. The rule behind the calls is not given here.
# Assays:
# [1] = Antiproliferative activity against CD-1 mouse uterine epithelial cell at 25 mg/kg, ip for 7 days by immunohistochemistry method; type: functional; settings: time 7 day
# Method in brief: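 Ovariectomized CD-1 mice (n=5/group) received ip 10% DMSO vehicle, 1 mg/kg P4, 25 mg/kg compound, or P4 plus compound daily for 7 days. Formalin-fixed, paraffin 5 μm uterine sections underwent citrate antigen retrieval (100 °C, 30 min), then PCNA IHC (1:200, overnight 4 °C), ABC/DAB and hematoxylin counterstain. Read-out was the percentage of PCNA-positive luminal epithelial cells.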
# Mus musculus [2] = test: Upregulation of P4 induced HAND2 expression in CD-1 mouse uterus at 25 mg/kg, ip for 7 days by immunohistochemical staining method; type: functional, organism-based; settings: time 7.0 day, in the assay text read “Downregulation” for “Upregulation”
# Method in brief: (§1)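 Ovariectomized CD-1 mice (n=5/group) were dosed ip for 7 days with 10% DMSO, 1 mg/kg P4, 25 mg/kg compound, 1 mg/kg P4 plus 25 mg/kg compound, or 1 mg/kg P4 plus 10 mg/kg RU486. Uterine sections (5 μm) were processed with citrate retrieval and overnight 4 °C primary antibodies: GR 1:100; PR, HAND2 and ZBTB16 1:200. Staining used biotinylated secondary, ABC and DAB, and was assessed qualitatively.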
# Mus musculus [3] = test: Inhibition of PR induced ZBTB16 expression in CD-1 mouse uterus at 25 mg/kg,ip for 7 days by Immunohistochemical staining method; type: functional, organism-based; settings: time 7.0 day; method in brief: as §1
# Mus musculus [4] = test: Inhibition of ZBTB16 expression in CD-1 mouse uterus at 25 mg/kg, ip for 7 days by Immunohistochemical staining method; type: functional, organism-based; settings: time 7.0 day; method in brief: as §1
# Mus musculus [5] = test: Effect on P4 induced PR protein level in CD-1 mouse uterus at 25 mg/kg, ip for 7 days by immunohistochemical staining method; type: functional, organism-based; settings: time 7.0 day; method in brief: as §1
# Mus musculus [6] = test: Effect on PR protein level in CD-1 mouse uterus at 25 mg/kg, ip for 7 days by immunohistochemical staining method; type: functional, organism-based; settings: time 7.0 day; method in brief: as §1
# Mus musculus [7] = test: Effect on P4 induced GR expression in CD-1 mouse uterine stroma at 25 mg/kg, ip for 7 days by immunohistochemical analysis; type: functional, organism-based; settings: time 7.0 day; method in brief: as §1
# Mus musculus [8] = test: Effect on P4 induced GR expression in CD-1 mouse uterine luminal epithelium at 25 mg/kg, ip for 7 days by immunohistochemical analysis; type: functional, organism-based; settings: Uterine lumen, time 7.0 day; method in brief: as §1
# Mus musculus [9] = test: Effect on GR expression in CD-1 mouse uterine stroma at 25 mg/kg, ip for 7 days by immunohistochemical analysis; type: functional, organism-based; settings: time 7.0 day; method in brief: as §1
# Mus musculus [10] = test: Effect on GR expression in CD-1 mouse uterine luminal epithelium at 25 mg/kg, ip for 7 days by immunohistochemical analysis; type: functional, organism-based; settings: Uterine lumen, time 7.0 day; method in brief: as §1
# [11] = Toxicity in CD-1 mouse assessed as effect on body weight at 25 mg/kg, ip for 7 days (Rvb= 30g); type: organism-based; settings: in vivo, 168 h, time 7 day
# [12] = Toxicity in CD-1 mouse assessed as effect on uterus weight at 25 mg/kg,ip for 7 days (Rvb= 0.033g); type: organism-based; settings: in vivo, 168 h, time 7 day
# [13] = Toxicity in CD-1 mouse assessed as effect on MG weight at 25 mg/kg, ip for 7 days (Rvb= 0.22g); type: organism-based; settings: in vivo, 168 h, time 7 day
# [14] = Toxicity in CD-1 mouse assessed as effect on liver weight at 25 mg/kg, ip for 7 days (Rvb= 1.3 g); type: organism-based; settings: in vivo, 168 h, time 7 day
# [15] = Toxicity in CD-1 mouse assessed as effect on glucose level at 25 mg/kg, ip for 7 days (Rvb=231.6 mg/dL); type: organism-based; settings: in vivo, 168 h, time 7 day
# Progesterone receptor = molecular target: T1, Progesterone receptor (Homo sapiens, UniProt P06401); test: Competitive inhibition of progesterone receptor (unknown origin) by fluorescence polarization based competition assay
# T1 sequence (P06401 whole entry): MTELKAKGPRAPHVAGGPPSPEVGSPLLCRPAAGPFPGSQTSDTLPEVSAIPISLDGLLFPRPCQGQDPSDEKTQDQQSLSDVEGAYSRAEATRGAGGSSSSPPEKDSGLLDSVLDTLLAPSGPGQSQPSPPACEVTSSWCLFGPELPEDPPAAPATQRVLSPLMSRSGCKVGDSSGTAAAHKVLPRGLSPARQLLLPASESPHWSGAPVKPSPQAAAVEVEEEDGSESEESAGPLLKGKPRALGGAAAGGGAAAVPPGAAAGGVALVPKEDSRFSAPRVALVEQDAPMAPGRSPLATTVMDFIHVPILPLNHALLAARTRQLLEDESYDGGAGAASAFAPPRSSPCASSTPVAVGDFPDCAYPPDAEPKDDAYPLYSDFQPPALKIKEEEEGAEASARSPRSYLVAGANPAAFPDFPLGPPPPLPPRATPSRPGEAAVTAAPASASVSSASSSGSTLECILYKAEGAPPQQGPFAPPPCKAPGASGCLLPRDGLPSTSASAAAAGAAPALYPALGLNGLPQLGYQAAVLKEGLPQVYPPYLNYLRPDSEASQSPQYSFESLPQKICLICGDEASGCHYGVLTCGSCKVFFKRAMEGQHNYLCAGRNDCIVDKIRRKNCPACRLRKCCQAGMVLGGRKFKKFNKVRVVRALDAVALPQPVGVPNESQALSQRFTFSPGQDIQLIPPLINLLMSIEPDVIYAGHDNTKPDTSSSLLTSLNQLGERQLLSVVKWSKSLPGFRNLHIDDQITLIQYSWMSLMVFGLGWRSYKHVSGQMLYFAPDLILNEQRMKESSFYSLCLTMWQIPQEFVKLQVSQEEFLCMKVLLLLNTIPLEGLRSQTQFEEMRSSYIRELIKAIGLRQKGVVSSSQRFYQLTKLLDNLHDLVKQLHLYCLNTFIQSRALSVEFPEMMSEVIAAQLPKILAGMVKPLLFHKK
# Glucocorticoid receptor = molecular target: T2, Glucocorticoid receptor (Homo sapiens, UniProt P04150); test: Competitive inhibition of glucocorticoid receptor (unknown origin) by fluorescence polarization based competition assay
# T2 sequence (P04150 whole entry): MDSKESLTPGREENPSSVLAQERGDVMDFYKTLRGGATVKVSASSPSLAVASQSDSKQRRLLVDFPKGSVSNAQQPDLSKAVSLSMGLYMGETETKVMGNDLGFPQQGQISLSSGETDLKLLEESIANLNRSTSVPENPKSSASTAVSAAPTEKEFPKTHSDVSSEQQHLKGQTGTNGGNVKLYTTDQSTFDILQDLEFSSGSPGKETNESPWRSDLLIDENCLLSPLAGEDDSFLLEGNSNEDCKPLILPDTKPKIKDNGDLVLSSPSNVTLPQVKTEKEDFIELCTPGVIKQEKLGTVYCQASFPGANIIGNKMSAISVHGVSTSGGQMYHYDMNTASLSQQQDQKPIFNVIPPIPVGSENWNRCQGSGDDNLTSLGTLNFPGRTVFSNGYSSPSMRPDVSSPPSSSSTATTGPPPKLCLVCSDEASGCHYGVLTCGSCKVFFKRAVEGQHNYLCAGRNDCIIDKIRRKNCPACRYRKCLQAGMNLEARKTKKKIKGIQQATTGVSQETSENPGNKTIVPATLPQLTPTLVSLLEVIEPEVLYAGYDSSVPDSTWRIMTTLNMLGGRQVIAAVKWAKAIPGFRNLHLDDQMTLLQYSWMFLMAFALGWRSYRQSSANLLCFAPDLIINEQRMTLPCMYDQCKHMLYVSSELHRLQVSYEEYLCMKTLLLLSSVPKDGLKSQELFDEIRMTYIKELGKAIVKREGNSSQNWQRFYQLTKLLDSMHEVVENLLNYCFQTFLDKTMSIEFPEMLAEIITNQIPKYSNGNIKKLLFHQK
# [16] = Toxicity in P4 induced CD-1 mouse assessed as effect on body weight at 25 mg/kg, ip for 7 days (Rvb= 30g); type: organism-based; settings: in vivo, 168 h, time 7 day
# [17] = Toxicity in P4 induced CD-1 mouse assessed as effect on uterus weight at 25 mg/kg,ip for 7 days (Rvb= 0.033g); type: organism-based; settings: in vivo, 168 h, time 7 day
# [18] = Toxicity in P4 induced CD-1 mouse assessed as effect on MG weight at 25 mg/kg, ip for 7 days (Rvb= 0.22g); type: organism-based; settings: in vivo, 168 h, time 7 day
# [19] = Toxicity in P4 induced CD-1 mouse assessed as effect on liver weight at 25 mg/kg, ip for 7 days (Rvb= 1.3 g); type: organism-based; settings: in vivo, 168 h, time 7 day
# [20] = Toxicity in P4 induced CD-1 mouse assessed as effect on glucose level at 25 mg/kg, ip for 7 days (Rvb=231.6 mg/dL); type: organism-based; settings: in vivo, 168 h, time 7 day
# Mus musculus [21] = test: Upregulation of HAND2 expression in CD-1 mouse uterus at 25 mg/kg, ip for 7 days by immunohistochemical staining method; settings: time 7.0 day
structure (smiles),measurement,setting,value
O=c1cc(-c2ccccc2)oc2cc(O)c(O)c(O)c12 [BAICALEIN],Activity,[1],47%
same,Activity,Mus musculus [2],Active
same,inhibition,Mus musculus [3],Active
same,inhibition,Mus musculus [4],inactive
same,Activity,Mus musculus [5],inactive
same,Activity,Mus musculus [6],inactive
same,Activity,Mus musculus [7],Active
same,Activity,Mus musculus [8],Active
same,Activity,Mus musculus [9],inactive
same,Activity,Mus musculus [10],inactive
same,Activity,[11],30 g
same,Activity,[12],0.026 g
same,Activity,[13],0.26 g
same,Activity,[14],1.4 g
same,Activity,[15],196.2 mg/dL
same,IC50,Progesterone receptor,15 µM
same,IC50,Glucocorticoid receptor,19 µM
same,Activity,[16],30 g
same,Activity,[17],0.024 g
same,Activity,[18],0.23 g
same,Activity,[19],1.2 g
same,Activity,[20],179.8 mg/dL
same,Activity,Mus musculus [21],inactive
